Reference: paper PMC10213863 (Cell Reports Medicine, 2023)

What was measured:
[1] = target: T1, TLR9 (Homo sapiens, UniProt Q9NR96); test: Ramos Blue reporter B cell line, ODN2006 stimulation; type: cell-based; details: Ramos cells
T1 sequence (Q9NR96 26-1032): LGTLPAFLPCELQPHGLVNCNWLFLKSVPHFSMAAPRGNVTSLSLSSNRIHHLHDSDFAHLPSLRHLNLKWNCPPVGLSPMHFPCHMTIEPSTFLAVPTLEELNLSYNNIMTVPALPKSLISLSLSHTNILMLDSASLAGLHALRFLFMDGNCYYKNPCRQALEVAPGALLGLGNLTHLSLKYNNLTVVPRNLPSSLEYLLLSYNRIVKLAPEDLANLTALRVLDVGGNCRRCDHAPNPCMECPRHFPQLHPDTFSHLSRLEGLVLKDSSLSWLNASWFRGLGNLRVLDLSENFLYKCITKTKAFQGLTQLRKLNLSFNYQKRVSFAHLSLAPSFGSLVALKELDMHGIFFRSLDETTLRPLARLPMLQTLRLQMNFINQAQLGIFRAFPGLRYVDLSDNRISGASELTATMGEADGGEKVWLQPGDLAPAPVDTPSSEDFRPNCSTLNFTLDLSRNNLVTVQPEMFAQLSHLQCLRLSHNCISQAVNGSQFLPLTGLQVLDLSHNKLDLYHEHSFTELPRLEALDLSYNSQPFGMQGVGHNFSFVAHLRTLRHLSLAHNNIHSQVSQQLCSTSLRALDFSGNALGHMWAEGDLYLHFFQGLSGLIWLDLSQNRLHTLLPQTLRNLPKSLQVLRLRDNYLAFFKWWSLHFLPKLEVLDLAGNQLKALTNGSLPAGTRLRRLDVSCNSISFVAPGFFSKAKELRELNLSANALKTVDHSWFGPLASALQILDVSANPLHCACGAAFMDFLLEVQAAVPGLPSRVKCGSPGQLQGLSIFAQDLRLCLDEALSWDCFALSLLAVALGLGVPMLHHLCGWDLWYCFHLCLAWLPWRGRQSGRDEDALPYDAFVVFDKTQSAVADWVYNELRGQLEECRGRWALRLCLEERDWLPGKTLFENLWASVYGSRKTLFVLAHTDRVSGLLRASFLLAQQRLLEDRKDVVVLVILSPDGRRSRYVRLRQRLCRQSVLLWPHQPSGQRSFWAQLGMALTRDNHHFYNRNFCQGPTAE
Method in brief: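 Ramos Blue B reporter cells were pre-treated 30 min at 37°C, 5% CO2 with increasing concentrations of test compound or 0.25% v/v DMSO. They were then stimulated with the respective agonist, and reporter activity was read.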

[2] = target: T2, TLR7 (Homo sapiens, UniProt Q9NYK1); test: Human PBMC assay, ssRNA-induced IFN-α; type: cell-based; details: human PBMCs, mean ± SEM (n)
T2 sequence (Q9NYK1 27-1049): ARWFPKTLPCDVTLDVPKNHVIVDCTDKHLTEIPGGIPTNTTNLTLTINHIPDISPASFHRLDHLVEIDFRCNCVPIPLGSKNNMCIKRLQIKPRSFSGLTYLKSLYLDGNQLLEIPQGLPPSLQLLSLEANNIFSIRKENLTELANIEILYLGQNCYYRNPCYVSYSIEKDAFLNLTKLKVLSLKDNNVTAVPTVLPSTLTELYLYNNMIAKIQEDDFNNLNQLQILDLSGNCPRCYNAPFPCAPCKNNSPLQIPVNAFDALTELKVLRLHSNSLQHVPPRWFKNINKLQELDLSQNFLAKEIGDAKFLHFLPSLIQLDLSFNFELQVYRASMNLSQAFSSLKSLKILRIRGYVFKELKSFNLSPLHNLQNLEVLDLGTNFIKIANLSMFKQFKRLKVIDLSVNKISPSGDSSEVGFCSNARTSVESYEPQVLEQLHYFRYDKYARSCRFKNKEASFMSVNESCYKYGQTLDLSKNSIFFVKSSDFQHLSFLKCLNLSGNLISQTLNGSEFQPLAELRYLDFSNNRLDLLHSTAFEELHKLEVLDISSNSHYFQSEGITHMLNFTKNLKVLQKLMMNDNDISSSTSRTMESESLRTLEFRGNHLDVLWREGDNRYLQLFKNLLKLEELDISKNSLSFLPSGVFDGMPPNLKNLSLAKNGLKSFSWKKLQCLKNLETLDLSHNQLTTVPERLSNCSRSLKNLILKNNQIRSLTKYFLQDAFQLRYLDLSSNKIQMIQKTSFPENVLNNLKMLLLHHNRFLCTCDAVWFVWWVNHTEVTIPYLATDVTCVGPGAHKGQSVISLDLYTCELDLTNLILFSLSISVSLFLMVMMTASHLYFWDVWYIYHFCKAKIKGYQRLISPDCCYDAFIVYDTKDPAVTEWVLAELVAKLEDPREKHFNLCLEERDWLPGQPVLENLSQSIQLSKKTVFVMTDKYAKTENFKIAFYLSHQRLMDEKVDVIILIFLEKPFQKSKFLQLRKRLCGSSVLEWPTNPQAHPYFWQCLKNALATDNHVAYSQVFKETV
Method in brief: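 Human PBMCs were pre-incubated 30 min with test compound, then stimulated with the respective TLR or IL-1R agonist at doses from earlier work. Cytokines in supernatants were quantified by immunoassay. Viability across the dose range was checked by CellTiter-Glo.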

[3] = system: TMPD-induced peritonitis in Balb/c mice; test: Mouse TMPD peritonitis; type: in vivo; details: prophylactic oral b.i.d.
Method in brief: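 Female Balb/c mice (5 per group) were dosed orally b.i.d. from day −1 with test compound in 0.5% MC/0.5% Tween80, or vehicle. On day 0 they were injected i.p. with 0.5 mL TMPD; naive mice were controls. Peritoneal lavage (HBSS, 2% FBS) supernatants were assayed for CCL2 by ELISA. Inflammatory monocytes were counted by flow (live/dead, CD11b, Ly6C, Ly6G). ISGs were measured by qPCR (2−ΔΔCt vs HPRT, triplicates), averaged and normalized to naive = 100%.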

[4] = target: T1, TLR9; test: Isolated human pDC assay, ODN2216-driven IFN-α; type: cell-based; details: fixed dose of MHV370
Method in brief: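 pDCs were negatively enriched from PBMCs and resuspended in RPMI1640 with 10 ng/mL recombinant human IL-3. They were pre-treated 30 min with test compound or 0.25% v/v DMSO. Stimulation was 20 h at 37°C, 5% CO2 with ssRNA40 (10 μg/mL plus 25 μg/mL DOTAP) or ODN2216 (0.3 μM). IFN-α in supernatants was read by AlphaLisa; viability by CellTiter-Glo.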

Cc1cc(N2CCc3c(c(C)nn3CC34CCC(NC(=O)[C@@H]5COCCN5)(CC3)CC4)C2)c2cnn(C)c2n1 [MHV370, (S)-N-(4-((5-(1,6-dimethyl-1H-pyrazolo[3,4-b]pyridin-4-yl)-3-methyl-4,5,6,7-tetrahydro-1H-pyrazolo[4,3-c]pyridin-1-yl)methyl)bicyclo[2.2.2]octan-1-yl)morpholine-3-carboxamide]
inhibitory activity against endosomal TLR9 [1]: no or very limited inhibitory activity
IC50 [2]: 4.1 ± 0.4 nM
ex vivo stimulated PD marker CD69 in peripheral blood [3]: reduced in peripheral blood of mice in a dose-dependent manner
panel of ISGs in peritoneal cells and blood [3]: dose-dependently suppressed
inflammatory monocytes and CCL2 in the peritoneum ([3]; day 7): dose-dependent reduction
ODN2216/TLR9-dependent IFN-α secretion from pDCs [4]: did not block
